Activity calls are given as the source filed them. The rule behind the calls is not given here.
Legend:
Berkeleyomyces basicola [1] = assay: microbe, parasite or virus in culture; format: functional; details: 120 h, read-out: GI
Berkeleyomyces basicola [2] = assay: microbe, parasite or virus in culture; format: functional; details: 120 h, read-out: GI; remark: listed apart in the source
Alternaria solani [3] = assay: microbe, parasite or virus in culture; format: functional; details: 120 h, read-out: GI
Alternaria solani [4] = assay: microbe, parasite or virus in culture; format: functional; details: 120 h, read-out: GI; remark: listed apart in the source
Sclerotinia minor [5] = assay: microbe, parasite or virus in culture; format: functional; details: 120 h, read-out: GI
Sclerotinia minor [6] = assay: microbe, parasite or virus in culture; format: functional; details: 120 h, read-out: GI; remark: listed apart in the source
Botrytis cinerea [7] = assay: microbe, parasite or virus in culture; format: functional; details: 120 h, read-out: GI
Botrytis cinerea [8] = assay: microbe, parasite or virus in culture; format: functional; details: 120 h, read-out: GI; remark: listed apart in the source
Botrytis cinerea [9] = assay: microbe, parasite or virus in culture; format: functional; details: 120 h, read-out: GI; remark: listed apart in the source
Botrytis cinerea [10] = assay: microbe, parasite or virus in culture; format: functional; details: 120 h, read-out: GI; remark: listed apart in the source
Pyricularia grisea [11] = assay: microbe, parasite or virus in culture; format: functional; details: 120 h, read-out: GI
Pyricularia grisea [12] = assay: microbe, parasite or virus in culture; format: functional; details: 120 h, read-out: GI; remark: listed apart in the source
Pyricularia grisea [13] = assay: microbe, parasite or virus in culture; format: functional; details: 120 h, read-out: GI; remark: listed apart in the source
Penicillium crustosum [14] = assay: microbe, parasite or virus in culture; format: functional; details: 120 h, read-out: GI
Penicillium crustosum [15] = assay: microbe, parasite or virus in culture; format: functional; details: 120 h, read-out: GI; remark: listed apart in the source
Penicillium italicum [16] = assay: microbe, parasite or virus in culture; format: functional; details: ATCC 48952, 120 h, read-out: GI
Penicillium italicum [17] = assay: microbe, parasite or virus in culture; format: functional; details: ATCC 48952, 120 h, read-out: GI; remark: listed apart in the source
Trichoderma viride [18] = assay: microbe, parasite or virus in culture; format: functional; details: 120 h, read-out: GI
Trichoderma viride [19] = assay: microbe, parasite or virus in culture; format: functional; details: 120 h, read-out: GI; remark: listed apart in the source
Trichoderma harzianum [20] = assay: microbe, parasite or virus in culture; format: functional; details: (Pers.)-Tul, 120 h, read-out: GI
Trichoderma harzianum [21] = assay: microbe, parasite or virus in culture; format: functional; details: (Pers.)-Tul, 120 h, read-out: GI; remark: listed apart in the source
Pyricularia grisea [22] = assay: microbe, parasite or virus in culture; format: functional; details: 120 h, read-out: GI; remark: listed apart in the source
Penicillium crustosum [23] = assay: Antifungal activity against Penicillium crustosum assessed as color variation of hyphae at 200 ug/ml after 5 days by electron microscopy; format: functional, organism-based
How it was run: (§1)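 Mycelium disks (10 mm) from stationary-phase cultures were grown on cellophane over PDA at 26 ± 1 °C to log phase. They were then moved to PDA containing compound at 200 µg mL-1 from DMSO stock (final DMSO 0.1%), with 0.1% DMSO controls. Pigmentation was judged visually and photographically against untreated cultures of the same age.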

Pyricularia grisea [24] = assay: Antifungal activity against Magnaporthe grisea assessed as bleaching of hyphae at 200 ug/ml after 5 days by electron microscopy; format: functional, organism-based
How it was run: as §1

Alternaria solani [25] = assay: Antifungal activity against Alternaria solani Nees assessed as bleaching of hyphae at 200 ug/ml after 5 days by electron microscopy; format: functional, organism-based
How it was run: as §1

Botrytis cinerea [26] = assay: Antifungal activity against Botryotinia fuckeliana assessed as inhibition of pigmentation of hyphae at 200 ug/ml after 5 days by electron microscopy; format: functional, organism-based
How it was run: as §1

Botrytis cinerea [27] = assay: Antifungal activity against Botryotinia fuckeliana assessed as anamalous stratification at septa at 200 ug/ml after 5 days by electron microscopy; format: functional, organism-based
Botrytis cinerea [28] = assay: Antifungal activity against Botryotinia fuckeliana assessed as increased quantities of material in immediate layer of cell wall at 200 ug/ml after 5 days by electron microscopy; format: functional, organism-based
Sclerotinia minor [29] = assay: Antifungal activity against Sclerotinia minor assessed as color variation of hyphae at 200 ug/ml after 5 days by electron microscopy; format: functional, organism-based
How it was run: as §1

Berkeleyomyces basicola [30] = assay: Antifungal activity against Thielaviopsis basicola Went assessed as color variation of hyphae at 200 ug/ml after 5 days by electron microscopy; format: functional, organism-based
How it was run: as §1

Penicillium italicum [31] = assay: Antifungal activity against Penicillium italicum ATCC 48952 assessed as color variation of hyphae at 200 ug/ml after 5 days by electron microscopy; format: functional, organism-based
How it was run: as §1

Trichoderma harzianum [32] = assay: Antifungal activity against Trichoderma harzianum (Pers.)-Tul assessed as color variation of hyphae at 200 ug/ml after 5 days by electron microscopy; format: functional, organism-based
How it was run: as §1

Row | SMILES | inhibition of growth at 200 µg/mL (Berkeleyomyces basicola [1]) [%] | inhibition of growth at 100 µg/mL (Berkeleyomyces basicola [2]) [%] | inhibition of growth at 200 µg/mL (Alternaria solani [3]) [%] | inhibition of growth at 100 µg/mL (Alternaria solani [4]) [%] | inhibition of growth at 200 µg/mL (Sclerotinia minor [5]) [%] | inhibition of growth at 100 µg/mL (Sclerotinia minor [6]) [%] | inhibition of growth at 200 µg/mL (Botrytis cinerea [7]) [%] | inhibition of growth at 100 µg/mL (Botrytis cinerea [8]) [%] | inhibition of growth at 50 µg/mL (Botrytis cinerea [9]) [%] | inhibition of growth at 10 µg/mL (Botrytis cinerea [10]) [%] | inhibition of growth at 200 µg/mL (Pyricularia grisea [11]) [%] | inhibition of growth at 100 µg/mL (Pyricularia grisea [12]) [%] | inhibition of growth at 10 µg/mL (Pyricularia grisea [13]) [%] | inhibition of growth at 200 µg/mL (Penicillium crustosum [14]) [%] | inhibition of growth at 100 µg/mL (Penicillium crustosum [15]) [%] | inhibition of growth at 200 µg/mL (Penicillium italicum [16]) [%] | inhibition of growth at 100 µg/mL (Penicillium italicum [17]) [%] | inhibition of growth at 200 µg/mL (Trichoderma viride [18]) [%] | inhibition of growth at 100 µg/mL (Trichoderma viride [19]) [%] | inhibition of growth at 50 µg/mL (Pyricularia grisea [22]) [%] | also measured
1 | Cc1cccc2sc3nncn3c12 [TRICYCLAZOLE] | 66.6 | 40.1 | 0 | 0 | 0 | 0 | 77.8 | 29.6 | 8.3 | 0 | 94 | 62.3 | 0 | 95 | 80.3 | 70.4 | 20.1 | 60 | 20.2 | 24.1 | inhibition of growth at 100 µg/mL (Trichoderma harzianum [20]): 20%; inhibition of growth at 200 µg/mL (Trichoderma harzianum [21]): 50.2%
2 | Cc1nn(C)c2c1sc1nncn12 | 0 | 0 | 23.4 | 0 | 0 | 0 | 65.4 | 28.8 | 14.6 | 10.8 | 59.1 | 20.5 | 12.2 | 10 | 0 | 0 | 0 | 0 | 0 | 13 | Activity (Penicillium crustosum [23]): Active; Activity (Pyricularia grisea [24]): Active; Activity (Alternaria solani [25]): Active; Activity (Botrytis cinerea [26]): inactive; Activity (Botrytis cinerea [27]): Active; Activity (Botrytis cinerea [28]): Active; inhibition of growth at 100 µg/mL (Trichoderma harzianum [20]): 0%; Activity (Sclerotinia minor [29]): Active; inhibition of growth at 200 µg/mL (Trichoderma harzianum [21]): 0%; Activity (Berkeleyomyces basicola [30]): Active; Activity (Penicillium italicum [31]): Active; Activity (Trichoderma harzianum [32]): Active
3 | Cn1ncc2sc3nncn3c21 | – | – | – | – | – | – | 32.2 | 19.3 | 4 | 0 | 43.4 | 24 | 3 | – | – | – | – | – | – | 8.2 | –

From ChEMBL document CHEMBL3045048, “Synthesis and antifungal action of new tricyclazole analogues” (2004)
